Measured values collected from several papers.
Each line is one published result; the experiments were not run side by side.
Cell line: MDA-MB-435
Observed: cell growth or viability

SMILES | assay | conditions | quantity | result
COc1ccc(C(=O)/C=C/c2cccc(Br)c2)cc1S(N)(=O)=O | SRB | 10 µM | inhibition | 106%
CCOC(=O)c1[nH]c(Br)c(-c2ccc(OC)c(F)c2)c1Br | SRB | – | IC50 | 0.539 µM
COc1ccccc1/C=C/C(=O)c1ccc(OC)c(S(N)(=O)=O)c1 | SRB | 10 µM | inhibition | 73%
COc1ccc(N(C)c2ncnc3c2CCC3)cc1 | SRB | – | IC50 | 0.0504 µM
CCOC(=O)c1[nH]c(Br)c(-c2cccc(OC)c2)c1Br | SRB | – | IC50 | 0.633 µM
O=C1CCC2(Oc3cccc4cccc(c34)O2)c2c(O)ccc(O)c21 | resazurin | 72 h | IC50 | > 25 µM
CC(C)C[C@H](NC(=O)[C@H](Cc1ccccc1)NC(=O)c1cnccn1)B(O)O | ATP luminescence | – | IC50 | 0.008 µM
CCOC(=O)c1[nH]c(Br)c(-c2ccc(Cl)cc2)c1Br | SRB | – | IC50 | 0.919 µM
COc1ccc(-c2ccc(-c3ccc(C(=N)N)nc3)s2)cc1 | SRB | – | GI50 | 1.73 µM
COc1ccc(C(=O)/C=C/c2cccc3ccccc23)cc1S(N)(=O)=O | SRB | 10 µM | inhibition | 95%
O=C1NC(=NCc2cccs2)S/C1=C\c1ccc2ncccc2c1 | – | – | IC50 | 6.6 µM
COc1ccc(C(=O)/C=C/c2c(F)cccc2Cl)cc1S(N)(=O)=O | SRB | 10 µM | inhibition | 93%
CCOC(=O)c1[nH]c(Br)c(-c2ccc(Br)cc2)c1Br | SRB | – | IC50 | 0.312 µM
